Bioassay records (PubChem)
OXTR potentiator: human OXTR potentiators, primary screen, fluorescence, CHO-OTR cells, Fluo-8 calcium | Fluo-8 calcium fluorescence, potentiator mode; 0% = oxytocin EC15, 100% = EC100 | activation, % at 3 µM | actives 0.061% (n = 320,000) | AID 2445, 2010;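 active = activation above that plate's cutoff, the mean activation of tested compounds plus 3 SD, cut at about 6.6% in these data, passing the limit was not always enough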;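 note: 100% uses oxytocin at 75 nM as the full agonist control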
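Material: human OTR in CHO cells. Compound: 3.0 µM, one dose. Timing: compound 6 min at room temperature before oxytocin, 100 s read. Evaluation: % activation of max/min ratio relative to oxytocin controls. Replication: single well per compound, singlicate. Signal: Fluo-8 calcium dye fluorescence.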
TAAR1 ag: human TAAR1 agonists, primary screen, Fluo-8 calcium fluorescence, CHO RD-HGA16 cells; Trace amine-associated receptor 1 (Homo sapiens), Q96RJ0; vehicle wells 0%, saturating PEA agonist 100%; activation, % at 3 µM; actives 0.99% (n = 360,000); AID 624467, 2012;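 active = activation above the mean activation of all test compounds in the run plus 3 SD, cut at about 38% in these data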
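Test system: RD-HGA16 (CHO) cells co-expressing Gα16 and hTAAR1; dosing: one-point dosing at 3 µM (nominal); timing: 17-24 h seeding, 75 min 37 °C dye, 30 min RT; signal: kinetic Fluo-8 calcium fluorescence; read-out basis: % activation relative to PEA EC100 response; controls: DMSO and PEA EC100; replicates: n 1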
TAAR1 antagonist: human TAAR1 antagonists, primary screen, Fluo-8 calcium fluorescence, CHO RD-HGA16 cells | Trace amine-associated receptor 1 (Homo sapiens), Q96RJ0 | antagonist | inhibition, % at 3 µM | actives 1.5% (n = 360,000);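 active = inhibition above a per-plate cutoff, the mean inhibition of test compounds on that plate plus 3 SD, cut at about 49% in these data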;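 note: 0% = DMSO plus EC80 beta-PEA response and 100% = DMSO alone without agonist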
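Test system: hTAAR1-expressing CHO RD-HGA16 cells, Gα16-coupled; Probe or stimulus: EC80 β-phenethylamine stimulus; Compound dosing: single nominal final test compound concentration of 3 µM; Timing: 140 s kinetic read after compound, 140 s after agonist; Signal: Fluo-8 calcium-sensitive fluorescence; Measure: % inhibition of agonist calcium response; Controls: DMSO and EC80 PEA controls.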
OXTR agonist: human OXTR agonists, primary screen, fluorescence, CHO-OTR cells, Fluo-8 calcium | AID 2435, 2010 | actives 0.32% (n = 320,000) | Fluo-8 calcium fluorescence; normalized: DMSO 0%, oxytocin 100% | activation, % at 3 µM;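 active = activation above the mean of all tested compounds plus 3 SD, cutoff set per screening run, cut at about 20% in these data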;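 note: peak over basal fluorescence ratio from a 100 s FLIPR kinetic read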
V1R ag counter: agonists of human V1a receptor, primary screen, counter-screen for OXTR agonist project, fluorescence, CHO-V1R cells. Vasopressin V1a receptor (Homo sapiens), P37288. Fluo-8 calcium fluorescence, agonist mode; 0% DMSO, 100% 3 nM vasopressin. activation, % at 3 µM. actives 0.25% (n = 320,000). AID 2797, 2010;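 active = activation above the mean activation of all tested compounds plus 3 SD, per screening run, cut at about 20% in these data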;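 note: signal is peak over basal fluorescence ratio across a 100 second FLIPR read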
Target sequence (P37288 whole entry, looked up): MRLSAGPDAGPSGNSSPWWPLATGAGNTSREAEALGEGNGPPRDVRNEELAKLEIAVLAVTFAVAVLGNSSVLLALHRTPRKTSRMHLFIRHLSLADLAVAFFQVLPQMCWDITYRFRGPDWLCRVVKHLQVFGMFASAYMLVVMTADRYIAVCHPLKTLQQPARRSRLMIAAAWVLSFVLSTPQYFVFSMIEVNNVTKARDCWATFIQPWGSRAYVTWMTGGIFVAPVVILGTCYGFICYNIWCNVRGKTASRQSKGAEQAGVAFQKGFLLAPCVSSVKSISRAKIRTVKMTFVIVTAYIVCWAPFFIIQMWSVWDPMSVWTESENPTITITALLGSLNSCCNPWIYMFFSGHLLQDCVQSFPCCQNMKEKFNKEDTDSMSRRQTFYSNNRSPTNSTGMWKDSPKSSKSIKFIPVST
TAAR1 ag confirm: human TAAR1 agonists, retest of hits, confirmation, Fluo-8 calcium fluorescence, CHO RD-HGA16 cells. activation, % at 3 µM. actives 82% (n = 2,400). scaled: DMSO 0%, maximal phenethylamine 100%. shares compounds with TAAR1 ag;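 active = activation above a cutoff set at the run's mean compound activation plus 3 SD, cut at about 39% in these data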
Ga16 ag counter: nonselective calcium mobilization agonists, CHO-Ga16 cells, counter-screen for hTAAR1 agonist project, cell-based, fluorescence, CHO-Ga16 parental line; shares compounds with TAAR1 ag; AID 651787, 2012; actives 50% (n = 2,400); Fluo-8 calcium fluorescence; normalized to maximal ATP response, DMSO zero; activation, % at 3 µM;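 active = activation above the run cutoff, the mean activation over all tested wells plus 3 SD, cut at about 12% in these data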;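 note: 0% = DMSO wells and 100% = maximal ATP response on the peak over basal ratio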
TAAR1 desens: TAAR1 desensitization by agonist hits, confirmation, counter-screen for TAAR1 agonist project, cell-based, fluorescence, tachyphylaxis; CHO RD-HGA16 hTAAR1, Fluo-8 calcium, beta-PEA response inhibition; actives 46% (n = 2,400); AID 651951, 2012; inhibition, % at 3 µM; shares compounds with TAAR1 ag;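 active = inhibition above the run cutoff, the mean inhibition of all test compounds plus 3 SD, cut at about 49% in these data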;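 note: beta-PEA stimulus applied at its EC80; loss of beta-PEA calcium signal after compound pretreatment read as receptor desensitization; 0% = DMSO with beta-PEA at EC80 and 100% = DMSO alone without agonist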
Ga16 antag count: inhibition of ATP-evoked calcium response in CHO-Ga16 cells, counter-screen for TAAR1 agonist project, cell-based, fluorescence; actives 39% (n = 2,400); shares compounds with TAAR1 ag; AID 651952, 2012; CHO-Ga16 ATP-induced calcium, Fluo-8 fluorescence; inhibition, % at 3 µM;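 active = inhibition above the plate's mean compound inhibition plus 3 SD, computed per plate, cut at about 22% in these data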;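 note: 0% = EC80 ATP with DMSO and 100% = DMSO wells without ATP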
Starred values were filed as active, the others as inactive; / = no result shown. Sampled rows, rich in hits. Any-hit rate of the full collection: about 2.3%.

SMILES	OXTR potentiator	TAAR1 ag	TAAR1 antagonist	OXTR agonist	V1R ag counter	TAAR1 ag confirm	Ga16 ag counter	TAAR1 desens	Ga16 antag count
O=C(Nc1cccnc1)Nc1cccc(F)c1	-7	52*	31	6	6	78*	11	54*	12
COc1ccc(Nc2cc(C)c3c(O)cccc3n2)cc1	-5	/	/	6	6	/	6	/	13
O=C(NCCCN1CCCC1=O)[C@H](CSCc1ccccc1)N1Cc2ccccc2C1=O	-5	2	-9	1	1	/	/	/	/
COc1ccc(NS(=O)(=O)c2cccc(C(=O)NNC(=O)c3cccc(NC(C)=O)c3)c2)cc1	-1	1	-21	0	2	/	/	/	/
O=C(Nc1ccccc1F)c1ccc(OCc2ccccc2)cc1	-5	/	/	0	1	/	1	/	13
O=C(Cc1n[nH]c(=O)[nH]c1=O)N/N=C/c1ccccc1O	0	/	/	0	1	/	3	/	14
CCCCCc1c(-c2ccc(F)cc2)ncn1CCc1ccccc1OC	/	24	47	/	/	/	/	/	/
O=C(Nc1cccc([N+](=O)[O-])c1)c1ccccc1	-10	0	4	-2	0	/	/	/	/
COC(=O)C1=NNC2C(=O)N(C3CCCCC3)C(=O)C12 (centres undefined)	-5	0	-6	1	2	/	/	/	/
Cc1ccc(/C=N/NC(=O)CN2CCN(Cc3ccccc3)CC2)o1	-5	1	-12	0	0	/	/	/	/
O=C(Nc1cccc(Cl)c1)c1csc(COCCO)n1	/	2	-12	/	/	/	/	/	/
Cc1cc2nc3c(=O)n(C4CCCCC4)c(=O)[nH]c3nc2cc1N	/	57*	12	/	/	28	64*	27	39*
Cc1ccc2c(c1)c(C1=c3ccccc3=NC1=O)c(O)n2C	4	63*	25	2	1	39*	16*	31	25*
Cc1cccc2cc3c(N)c(C(=O)Nc4ccc(N5CCOCC5)cc4)sc3nc12	-13	5	8	14	11	/	/	/	/
Cn1c(CNC(=O)C2CCCCC2)cc2cc(Cl)ccc21	-3	65*	70*	0	3	14	8	9	8
Cc1ccc(OC(C)C(=O)Nc2ccc(S(=O)(=O)N3CCOCC3)cc2)cc1 (centres undefined)	-17	66*	26	17	20	77*	51*	42	33*
C[C@H](CO)N1C[C@H](C)[C@H](CN(C)Cc2ccncc2)OCc2ccccc2-c2c(n(C)c3ccccc23)C1=O	/	3	-2	/	/	/	/	/	/
CC1NC(C)c2c(ccc3ccccc23)O1 (centres undefined)	/	/	/	/	/	/	1	/	6
COCCOC(=O)C(C#N)c1nc2ccccc2nc1N1CCCC1 (centres undefined)	-6	4	6	-2	0	/	/	/	/
CCOCCC(=O)Nc1ncc(S(=O)(=O)c2ccc([N+](=O)[O-])cc2)s1	/	22	3	/	/	/	/	/	/
O=C(Nc1ccc2oc(-c3ccncc3)nc2c1)c1ccccc1F	-5	50*	13	2	3	5	20*	-1	14
CCOC(=O)NC(=O)c1cn(N(C)c2ncc(C(F)(F)F)cc2Cl)c(=O)[nH]c1=O	-6	1	-2	-1	1	/	/	/	/
O=C(O)/C=C/C(=O)NCCc1ccc(Cl)cc1	3	76*	44	2	2	97*	7	67*	-4
Cc1cc(NS(=O)(=O)c2c(C)[nH]c(=O)[nH]c2=O)ccc1Br	/	73*	37	/	/	0	4	6	7
CNc1ncn(-c2c(C)cccc2C)c(=O)n1	/	1	-14	/	/	/	/	/	/
SMILES	OXTR potentiator	TAAR1 ag	TAAR1 antagonist	OXTR agonist	V1R ag counter	TAAR1 ag confirm	Ga16 ag counter	TAAR1 desens	Ga16 antag count
COc1cccc(NC(=O)N(C)C[C@H]2OCc3cn(nn3)CCCC(=O)N([C@H](C)CO)C[C@@H]2C)c1	/	3	15	/	/	/	/	/	/
O=C(Cn1nnc(N2CCCC2)n1)N/N=C/c1ccc(Cl)cc1	-4	58*	-4	7	3	85*	5	28	2
CC1=CC(C)(C)N(C(=O)c2ccc(F)cc2)c2cc3c(cc21)OCO3	-9	59*	37	13	9	62*	41*	46	34*
CCC(CC)NC(=O)CON=C1c2ccccc2-c2ccccc21	-3	43*	21	-2	-1	14	10	20	8
O=C(NCc1cccnc1)c1ccc(NC(=O)c2ccc(Br)cc2)cc1	-9	57*	4	6	7	58*	8	28	18
CCCCCCn1c(=O)[nH]c2nc3cc(N)ccc3nc2c1=O	-12	118*	57*	96*	74*	95*	96*	68*	67*
CCCNC(=O)C1CC2Cn3c(nc4ccccc43)C2N1C (centres undefined)	-3	10	12	0	1	/	/	/	/
CCOC(=O)C(C(=O)OCC)c1cc(Br)c2noc3c2c1C(=O)c1ccccc1-3	-5	59*	73*	12	9	66*	62*	87*	85*
N#Cc1nc(-c2ccc(Cl)cc2)oc1NCCc1ccccn1	-4	45*	-10	1	0	8	7	22	16
CCOC(=O)c1nn2c(C(F)(F)F)cc(-c3ccc(OC)cc3)nc2c1Br	-4	6	-17	-1	-1	/	/	/	/
Cc1cccc(CC(C)NC(=O)c2cc(COc3ccc(F)cc3F)on2)n1 (centres undefined)	-3	88*	99*	2	5	9	5	14	7
